Where a name gives a salt, the structure may show the parent alone.
Legend:
SD rats = experiment: Acute toxicological study; assay type: in vivo, rat
ZDF rats = experiment: Antidiabetic study, HbA1c in ZDF rats; assay type: in vivo, rat; settings: for HbA1c-lowering / antidiabetic effect (in words): repeated oral dosing BID, ZDF rats aged 11 to 13 weeks
Summary of the method: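 Male ZDF rats, 11 weeks old, allocated by HbA1c, fasting blood glucose and body weight. Test compound or metformin suspended in 5% gum Arabic, given orally twice daily and dosed on the latest body weight for 6 weeks. Body weight and food intake monitored. HbA1c measured by analyser, expressed as change from baseline; mean ± SE, n = 16 or 8; compared with vehicle group.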

[1] = tested on: NaCT-expressing CHO cells; experiment: TCA cycle activation assay; assay type: cell-based
Summary of the method: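 Stably transfected CHO-K1 cells express NaCT (pME18S, then pcDNA3.1(+) vectors); control CHO cells carry vector without the NaCT gene. Cells take up [1,5-14C]citric acid. TCA cycle activation is read as the reduction in residual intracellular radioactivity as the citrate is metabolised. Run with and without antimycin A (complex III inhibitor).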

[2] = Plasma pharmacokinetic study in SD rats; settings: rat, in vivo
Summary of the method: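 Male SD rats, 6–7 weeks old; test compound given as oral suspension by body weight, two animals per compound. Tail-vein blood was collected. Plasma was mixed with 10-fold acetonitrile–methanol (1:1), centrifuged, and the supernatant analysed by LC-ESI-MS/MS (C18 column, ammonium acetate/acetonitrile gradient, negative-ion selected reaction monitoring). Plasma detection limit 0.01 μg/mL.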

Tissue distribution = assay type: in vivo, rat; settings: 2 h after 10 mg/kg p.o., SD rats, mean of 2 animals; detection limit 0.04 μg/g
Summary of the method: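 Male SD rats, 6–7 weeks old, given test compound as oral suspension, two animals per compound; values are means of 2. Liver and brain homogenates and plasma were mixed with 10-fold acetonitrile–methanol (1:1), centrifuged, and supernatants analysed by LC-ESI-MS/MS in negative-ion SRM mode. Detection limits 0.01 μg/mL (plasma) and 0.04 μg/g (liver, brain).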

HepG2 cells = experiment: Oxygen consumption rate; assay type: cell-based, human; settings: in the presence of oligomycin, P < 0.01 vs DMSO

N#Cc1[nH]nnc1-c1cccc(OCc2cc(C(F)(F)F)ccc2C(F)(F)F)c1 [Compound 3a, 5-{3-[2,5-Bis(trifluoromethyl)benzyloxy]phenyl}-3H-[1,2,3]triazole-4-carbonitrile]
Deaths (SD rats; 300 mg/kg single dose, after hyperthermia and hyperglycemia): one of three

N#Cc1[nH]nnc1-c1cccc(-c2cc(F)cc(C(F)(F)F)c2)c1 [Compound 3b, 5-(3′-Fluoro-5′-trifluoromethyl-[1,1-biphenyl]-3-yl)-3H-[1,2,3]triazole-4-carbonitrile]
Doses elevating rectal temperature (SD rats; single dose, SD rats, 8 h after dosing): no elevation of rectal temperature was observed | HbA1c-lowering / antidiabetic effect (in words) (ZDF rats): remarkable antidiabetic effect

N#Cc1[nH]nnc1-c1cc(Cl)cc(/C=C/c2cccc(C(F)(F)F)c2)c1 [Compound 3c, (E)-5-(3-Chloro-5-(3-(trifluoromethyl)styryl)phenyl)-3H-1,2,3-triazole-4-carbonitrile]
In vitro activity relative to compound 1 ([1]; EC50 of the TCA activation): one-third | Metabolite finding in PK study [2]: a metabolite implying the possibility of future adverse effects was found | HbA1c-lowering / antidiabetic effect (in words) (ZDF rats): significant HbA1c lowering effect

N#Cc1[nH]nnc1-c1csc(-c2ccc(Cl)cc2)n1 [Compound 3d, 5-[2-(4-Chlorophenyl)-thiazol-4-yl]-3H-[1,2,3]triazole-4-carbonitrile]
Brain distribution, concentration (Tissue distribution): indetectable | HbA1c-lowering / antidiabetic effect (in words) (ZDF rats): prominent

Cc1sc(-c2ccc(C(F)(F)F)cc2)nc1-c1nn(C)nc1C#N [Compound 4, 2-Methyl-5-{5-methyl-2-[4-(trifluoromethyl)phenyl]thiazol-4-yl}-2H-1,2,3-triazole-4-carbonitrile]
Activation of the TCA cycle (in words) [1]: did not occur

O=[N+]([O-])c1ccc(O)c([N+](=O)[O-])c1 [DNP, 2,4-dinitrophenol]
Concentration significantly increasing OCR (HepG2 cells): 40 µM

N#CC(C#N)=NNc1ccc(OC(F)(F)F)cc1 [FCCP, Carbonyl cyanide p-trifluoromethoxyphenylhydrazone]
Concentration significantly increasing OCR (HepG2 cells): 0.25 µM

CN(C)C(=N)N=C(N)N [metformin, 1,1-Dimethyl biguanide (metformin) hydrochloride, reference compound]
Effect on HbA1c, monotherapy (in words) (ZDF rats; 100 mg/kg/day alone, 6-week, ZDF rats): no effect

N[C@@H](CC(=O)N1CCn2c(nnc2C(F)(F)F)C1)Cc1cc(F)c(F)cc1F [sitagliptin, Sitagliptin phosphate hydrate, reference compound]
Reduction of HbA1c change from the vehicle value (ZDF rats; monotherapy 10 mg/kg/day, 6-week, vehicle 2.97% points): 11.4%

Source: publication PMC8264940 (ACS Omega, 2021)
